Compound activity (PubChem BioAssay)
Shown are actives, neighbours in structure and some others; about 3.1% of the full set was active somewhere.
hERG rescue: hERG rescue from dofetilide block, primary screen, cell-based, CHO-hERG, FluxOR thallium flux, dofetilide IC70; Voltage-gated inwardly rectifying potassium channel KCNH2 (Homo sapiens), Q12809; dofetilide IC70 present; activation (rescue from dofetilide block), less the hit threshold, % at 10 µM; 310,000 compounds, 0.51% hits; AID 1511, 2009;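 active = activation above the mean of controls blocked by dofetilide plus 5 SD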;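 also: thallium influx through hERG after potassium depolarization seen as dye fluorescence rise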
KCNK9 inh: KCNK9 potassium channel inhibitors, primary screen, HEK293 cells, thallium flux. Potassium channel subfamily K member 9 (Homo sapiens), Q9NPC2. FluxOR thallium flux fluorescence; stronger effect = lower value. B-score at 10 µM. 310,000 compounds, 1.2% hits;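 active = ratio B-score over 3 SD below the library mean, with starting fluorescence within 5 SD of its mean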;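 also: negative B-score means less thallium flux so channel inhibition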
Target sequence (Q9NPC2 whole entry, looked up): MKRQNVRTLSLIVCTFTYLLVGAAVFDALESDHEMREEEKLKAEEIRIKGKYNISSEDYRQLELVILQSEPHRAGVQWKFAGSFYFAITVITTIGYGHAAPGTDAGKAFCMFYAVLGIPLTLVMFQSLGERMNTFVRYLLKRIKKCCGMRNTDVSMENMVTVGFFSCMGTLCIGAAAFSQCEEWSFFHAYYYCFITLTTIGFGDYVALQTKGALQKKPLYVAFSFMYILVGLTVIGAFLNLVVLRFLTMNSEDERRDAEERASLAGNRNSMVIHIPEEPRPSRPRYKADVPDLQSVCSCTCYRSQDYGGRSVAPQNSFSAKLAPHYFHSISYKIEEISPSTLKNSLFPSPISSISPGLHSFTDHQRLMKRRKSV
KCNK3 inh: human KCNK3 channel inhibitors, primary screen, CHO cells, FluxOR thallium flux, B-score; Potassium channel subfamily K member 3 (Homo sapiens), O14649; FluxOR fluorescence; stronger effect = lower value; B-score at 10 µM; 340,000 compounds, 0.84% hits;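 active = B-score under library mean minus 4 SD, starting fluorescence ratio at most library mean plus 5 SD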;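 also: more negative B-score means stronger inhibition of thallium flux through KCNK3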
KCNQ1 inh: inhibitors of human KCNQ1 channel, primary screen, cell-based, thallium flux, high-throughput. Potassium voltage-gated channel subfamily KQT member 1 (Homo sapiens), P51787. CHO-K1 KCNQ1, FluxOR thallium flux fluorescence; stronger effect = higher value. B-score at 10 µM. 310,000 compounds, 1.3% hits. AID 2642, 2010;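 active = compounds whose thallium flux B-score, printed positive for inhibition, exceeds three library SD while starting fluorescence stays within three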;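 also: channel opened by potassium depolarization with thallium stimulus after 20 min compound exposure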
KCNQ1 act: potentiators or activators of KCNQ1 channel, primary screen, cell-based, thallium flux, high-throughput. AID 2648, 2010. CHO-K1 KCNQ1, thallium flux FluxOR fluorescence; stronger effect = higher value. B-score at 10 µM. Potassium voltage-gated channel subfamily KQT member 1 (Homo sapiens), P51787. 310,000 compounds, 0.35% hits;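 active = fluorescence ratio B-score, a plate-corrected score, at least three library SD, with initial intensity B-score within 5 SD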
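Test system: CHO-K1 cells stably expressing KCNQ1 / Medium: assay buffer / Also added: depolarizing K+/Tl+ stimulus, K2SO4 and Tl2SO4 each 12.5 mM in 5x stock / Incubation: 90 min dye loading and 20 min compound exposure, both at room temperature / Signal: thallium influx via FluxOR fluorescence, kinetic imaging / Evaluation: B score of baseline-normalized fluorescence ratio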
KCNQ1 block val: KCNQ1 potassium channel inhibitors, confirmation, cell-based, Tl flux, duplicate. inhibition, % at 10 µM. 1,600 compounds, 93% hits. KCNQ1 cell line, FluxOR thallium flux fluorescence. AID 588353, 2011. shares compounds with KCNQ1 inh;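 active = primary screen active, with duplicate mean exceeding buffer control mean plus 3 SD of buffer wells, cut at about 28% in these data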;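 also: 0% = buffer control ratio and 100% = XE991 inhibitor control ratio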
CHO Tl flux: thallium flux effects in parental CHO cells, counter-screen for KCNQ1 inhibitor project, cell-based, Tl flux | 1,600 compounds, 21% hits | shares compounds with KCNQ1 inh | parental CHO-K1, FluxOR thallium flux fluorescence ratio; stronger effect = lower value; zero means no signal rise above baseline | fluorescence ratio (Tl flux) at 10 µM;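 active = mean of duplicate thallium-flux fluorescence ratios in parental host cells more than 5 SD below the buffer control mean, cut at about 0.38 in these data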;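 also: ratio is peak minus minimum fluorescence divided by baseline fluorescence; actives read low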
KCNQ1 ephys val: KCNQ1 channel inhibitors, confirmation, orthogonal assay, cell-based, automated electrophysiology; shares compounds with KCNQ1 inh; KCNQ1-CHO cells, automated patch clamp current; calls only at 10 µM; 490 compounds, 20% hits;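 active = KCNQ1 current drop exceeding 3 SD of negative control wells, seen in both duplicate runs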;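 also: steady state current during a 2 s step from -80 to +40 mV; negative values mean current inhibition and positive values mean potentiation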
KCNQ2 inh: KCNQ2 channel inhibition, selectivity assay for KCNQ1 inhibitor project, cell-based; KCNQ2 cells, FluxOR thallium flux fluorescence; shares compounds with KCNQ1 inh; inhibition, % at 10 µM; 1,600 compounds, 71% hits;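 active = mean percent inhibition of the KCNQ2 thallium signal more than 5 SD above the buffer-only control wells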;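 also: KCNQ2 expressed in CHO cells; 0% = buffer control wells and 100% = XE-991 inhibitor control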
KCNQ1-KCNE1 inh: KCNQ1/KCNE1 channel inhibition, selectivity assay for KCNQ1 inhibitor project, CHO-K1 cells, thallium flux, FluxOR. shares compounds with KCNQ1 inh. FluxOR thallium flux fluorescence. inhibition, % at 10 µM. 1,600 compounds, 77% hits;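 active = mean percent inhibition of duplicate wells above the buffer-only control mean plus 3 SD of those controls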;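 also: 0% = buffer only wells and 100% = XE-991 inhibitor control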
An asterisk follows results filed as active.

Cc1cc(Nc2ccccc2)nc2cc(O)ccc12 was read as hERG rescue -19, KCNK9 inh inactive, KCNK3 inh inactive, KCNQ1 inh 7*, KCNQ1 act inactive, KCNQ1 block val 40*, CHO Tl flux 0.47, KCNQ2 inh inactive and KCNQ1-KCNE1 inh inactive.
COC(=O)c1ccc(NC(=O)c2ccc(NC(=O)c3ccco3)cc2)cc1 was read as hERG rescue -4, KCNK9 inh inactive, KCNK3 inh inactive, KCNQ1 inh 6*, KCNQ1 act inactive, KCNQ1 block val 0, CHO Tl flux 0.51, KCNQ2 inh inactive and KCNQ1-KCNE1 inh 55%*.
Screening CCOc1ccc(NC(=O)CCCN2C(=O)C(c3ccccc3)Oc3cccnc32)cc1 (stereo unspecified) returned hERG rescue -6, KCNK9 inh inactive, KCNK3 inh inactive, KCNQ1 inh inactive and KCNQ1 act inactive.
`CCc1ccc(-c2nc(CSCC(=O)N3CCN(c4ccccn4)CC3)c(C)o2)cc1` gave hERG rescue -33, KCNK9 inh inactive, KCNK3 inh inactive, KCNQ1 inh inactive and KCNQ1 act inactive.
NC(=O)CC(NC(=O)c1ccccc1)c1ccc(N2CCC(Cc3ccccc3)CC2)c([N+](=O)[O-])c1 (stereo unspecified) was read as hERG rescue -17, KCNK9 inh -6.8*, KCNK3 inh inactive, KCNQ1 inh inactive and KCNQ1 act inactive.
Screening COc1ccc(-c2csc(NC(=O)C3CCN(c4ncnc5sc(C)c(C)c45)CC3)n2)cc1OC returned hERG rescue -16, KCNK9 inh inactive, KCNK3 inh inactive, KCNQ1 inh 9*, KCNQ1 act inactive, KCNQ1 block val 122*, CHO Tl flux 0.41, KCNQ1 ephys val inactive, KCNQ2 inh 83%* and KCNQ1-KCNE1 inh 103%*.
O=C(Nc1cccc(Cl)c1)N(CCCN1CCOCC1)Cc1ccccc1F was read as hERG rescue -13, KCNK9 inh inactive, KCNK3 inh inactive, KCNQ1 inh 11*, KCNQ1 act inactive, KCNQ1 block val 78*, CHO Tl flux 0.51, KCNQ2 inh 106%* and KCNQ1-KCNE1 inh 71%*.
`CCN(CC)S(=O)(=O)c1cc(C)ccc1NC(=S)Nc1cccnc1` gave hERG rescue -13, KCNK9 inh inactive, KCNK3 inh inactive, KCNQ1 inh 10*, KCNQ1 act inactive, KCNQ1 block val 68*, CHO Tl flux 0.49, KCNQ2 inh 61%* and KCNQ1-KCNE1 inh 48%*.
CN(CC(=O)Nc1cccc(S(=O)(=O)N2CCCC2)c1)CC(=O)Nc1ccc(F)c(F)c1F was read as KCNK3 inh inactive.
For CC1(c2ccc3c(c2)OCO3)NC(=O)N(CC(=O)Nc2ccc(N3CCOCC3)cc2)C1=O (stereo unspecified) the results were hERG rescue -10, KCNK9 inh inactive, KCNK3 inh inactive, KCNQ1 inh inactive and KCNQ1 act inactive.
For O=C(Nc1ccc(Nc2ccncc2)cc1)c1ccc([N+](=O)[O-])cc1 the results were hERG rescue -15, KCNK9 inh inactive, KCNK3 inh inactive, KCNQ1 inh inactive and KCNQ1 act inactive.
